# Reference: ChEMBL document CHEMBL4689842, “EUbOPEN Chemogenomics Library wave 1” (2021)
# Several values for one entry are separate records, joined by “and”; a condition that tells them apart may be missing. Equal values may be shown once.
# Tested on: HEK-293T
# Assay: Multiplex assay against HEK293T;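 for Population Tubulin-Different-Phenotype (%): share of the cells with healthy nuclei that show this phenotype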
# Format: toxicity, cell-based
# Settings: human
# How it was run: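 Hoechst33342, BioTracker Green Microtubule Cytoskeleton Dye, MitoTracker Red and Annexin V Alexa Fluor 680 were added to live cells at seeding, and imaging on a CQ1 microscope at 37°C and 5% CO2 followed compound addition. Gating by CellPathfinder machine learning separated cells into Hoechst high-intensity objects or normal cells, then normal cells into healthy, pyknosed or fragmented nuclei, then pyknosed cells into mitotic or apoptotic. Per cents of healthy-nucleus cells are reported for the tubulin, mitochondrial-mass and membrane-permeability phenotypes.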
# [1] = 12 h, 1 µM, compound concentration 1 uM, replicate 1
# [2] = 12 h, 1 µM, compound concentration 1 uM, replicate 2
# [3] = 12 h, 10 µM, compound concentration 10 uM, replicate 1
# [4] = 12 h, 10 µM, compound concentration 10 uM, replicate 2
# [5] = 24 h, 1 µM, compound concentration 1 uM, replicate 1
# [6] = 24 h, 1 µM, compound concentration 1 uM, replicate 2
# [7] = 24 h, 10 µM, compound concentration 10 uM, replicate 1
# [8] = 24 h, 10 µM, compound concentration 10 uM, replicate 2
# [9] = 48 h, 10 µM, compound concentration 10 uM, replicate 1
# [10] = 48 h, 10 µM, compound concentration 10 uM, replicate 2
smiles,measurement,setting,value
CCOC(=O)Nc1cc(-c2ccc(C)c(NS(C)(=O)=O)c2)nn2c(C)nnc12,Population Apoptotic (%),[1],18%
same,Population Fragmented Nuclei (%),[1],13%
same,Population Healthy Nuclei (%),[1],68%
same,Population Hoechst High Intensity Objects (%),[1],9%
same,Population Membrane Permeable-Phenotype (%),[1],3%
same,Population Mitochondria Different-Phenotype (%),[1],3%
same,Population Mitotic Cells (%),[1],81%
same,Population Normal (%),[1],90%
same,Population Pyknosed Nuclei (%),[1],17%
same,Population Tubulin-Different-Phenotype (%),[1],2%
same,Total Cell Count,[1],561
same,Population Apoptotic (%),[2],12%
same,Population Fragmented Nuclei (%),[2],10%
same,Population Healthy Nuclei (%),[2],87%
same,Population Hoechst High Intensity Objects (%),[2],2%
same,Population Membrane Permeable-Phenotype (%),[2],0%
same,Population Mitochondria Different-Phenotype (%),[2],6%
same,Population Mitotic Cells (%),[2],87%
same,Population Normal (%),[2],97%
same,Population Pyknosed Nuclei (%),[2],2%
same,Population Tubulin-Different-Phenotype (%),[2],0%
same,Total Cell Count,[2],1857
same,Population Apoptotic (%),[3],44% and 28%
same,Population Fragmented Nuclei (%),[3],19% and 8%
same,Population Hoechst High Intensity Objects (%),[3],12% and 6%
same,Population Membrane Permeable-Phenotype (%),[3],0% and 2%
same,Population Mitotic Cells (%),[3],55% and 71%
same,Population Normal (%),[3],88% and 93%
same,Total Cell Count,[3],275 and 719
same,Population Apoptotic (%),[4],4% and 3%
same,Population Fragmented Nuclei (%),[4],16%
same,Population Healthy Nuclei (%),[4],79% and 50%
same,Population Hoechst High Intensity Objects (%),[4],3% and 4%
same,Population Mitochondria Different-Phenotype (%),[4],6% and 8%
same,Population Mitotic Cells (%),[4],95% and 96%
same,Population Normal (%),[4],96% and 95%
same,Population Tubulin-Different-Phenotype (%),[4],1%
same,Population Apoptotic (%),[5],13%
same,Population Fragmented Nuclei (%),[5],11%
same,Population Healthy Nuclei (%),[5],78%
same,Population Hoechst High Intensity Objects (%),[5],7%
same,Population Membrane Permeable-Phenotype (%),[5],4%
same,Population Mitochondria Different-Phenotype (%),[5],2%
same,Population Mitotic Cells (%),[5],86%
same,Population Normal (%),[5],92%
same,Population Pyknosed Nuclei (%),[5],9%
same,Population Tubulin-Different-Phenotype (%),[5],0%
same,Total Cell Count,[5],702
same,Population Apoptotic (%),[6],6%
same,Population Fragmented Nuclei (%),[6],32%
same,Population Healthy Nuclei (%),[6],65%
same,Population Hoechst High Intensity Objects (%),[6],4%
same,Population Membrane Permeable-Phenotype (%),[6],0%
same,Population Mitochondria Different-Phenotype (%),[6],1%
same,Population Mitotic Cells (%),[6],93%
same,Population Normal (%),[6],95%
same,Population Pyknosed Nuclei (%),[6],2%
same,Total Cell Count,[6],3024
same,Population Apoptotic (%),[7],42% and 17%
same,Population Fragmented Nuclei (%),[7],16% and 17%
same,Population Healthy Nuclei (%),[7],34% and 77%
same,Population Hoechst High Intensity Objects (%),[7],9% and 6%
same,Population Membrane Permeable-Phenotype (%),[7],1% and 6%
same,Population Mitotic Cells (%),[7],57% and 82%
same,Population Normal (%),[7],90% and 93%
same,Population Tubulin-Different-Phenotype (%),[7],1% and 2%
same,Population Healthy Nuclei (%),[8],68% and 53%
same,Population Hoechst High Intensity Objects (%),[8],2% and 5%
same,Population Mitochondria Different-Phenotype (%),[8],1%
same,Population Mitotic Cells (%),[8],98% and 95%
same,Population Normal (%),[8],97% and 94%
same,Population Apoptotic (%),[9],38%
same,Population Fragmented Nuclei (%),[9],19%
same,Population Healthy Nuclei (%),[9],48%
same,Population Hoechst High Intensity Objects (%),[9],11%
same,Population Membrane Permeable-Phenotype (%),[9],1%
same,Population Mitochondria Different-Phenotype (%),[9],4%
same,Population Mitotic Cells (%),[9],61%
same,Population Normal (%),[9],88%
same,Population Pyknosed Nuclei (%),[9],32%
same,Population Tubulin-Different-Phenotype (%),[9],1%
same,Total Cell Count,[9],380
same,Population Apoptotic (%),[10],4%
same,Population Fragmented Nuclei (%),[10],9%
same,Population Healthy Nuclei (%),[10],83%
same,Population Hoechst High Intensity Objects (%),[10],2%
same,Population Mitochondria Different-Phenotype (%),[10],0%
same,Population Mitotic Cells (%),[10],95%
same,Population Normal (%),[10],97%
same,Population Pyknosed Nuclei (%),[10],7%
same,Population Tubulin-Different-Phenotype (%),[10],0%
same,Total Cell Count,[10],566
